From PubChem
A1 apoptosis 2 – compounds inhibiting A1, read as caspase activation; MEF A1-2A-BIM cells, caspase-Glo luminescence, 3 h; percent of clofoctol response, DMSO zero; 24,000 tested, under 10 active; caspase activation, % (concentration not given with the values); in the data active = caspase activation above about 5.9%; inconclusive = no clear call, values can overlap the other calls; inactive = below about 2.2%
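System: mouse embryonic fibroblasts co-expressing A1 and BIM (A1-2A-BIM), primed for A1 dependence; amount: 2500 cells/well; doses: 50 nL pinned compound; schedule: cells settled overnight, compound exposure 3 h at 37 °C, 5% CO2; detection: Caspase-Glo 3/7 luminescence, 1 h at room temperature; read-out: Caspase-3/7 activation, seen as rise in luminescence signal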
T cruzi intra – inhibitors of intracellular Trypanosoma cruzi; intracellular Trypanosoma cruzi in host cells, plate reader; activity score (inhibition), % at 5.01 µM; 4.9% of 22,000 active; AID 651903; in the data active = activity score above about 55%; inconclusive = no clear call, values can overlap the other calls;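 note: parasites and compound incubated about four days before reading; 0% = median of neutral control wells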
INS-1E ATP HTS – rescue of cytokine-induced death in INS-1E beta cells; 0.1% of 20,000 active; protection from cytokine-induced ATP loss, % at 10 µM; INS-1E cytokine-induced death, ATP luminescence, 48 h; normalised: neutral wells 0, positive control 100;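 active = mean replicate protection from cytokine-induced ATP loss at least 50% and at least 75% of replicates each reaching 50%; inconclusive = meets only one of the two criteria, mean or replicate share; inactive = fails both the mean and replicate share criteria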
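assay system = INS-1E rat insulinoma cells | amount = 8000 cells per well | medium = phenol-red-free RPMI with 5% fetal bovine serum | doses = one compound concentration, pin transfer | timing = 48 h cytokine plus compound treatment, 10 min reagent incubation | also added = IL-1β, TNF-α and IFN-γ cytokine mix | signal = CellTiter-Glo luminescence measuring cellular ATP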
* marks the source's active call; other numbers are inactive results; ? = inconclusive; . = not tested or not shown. The sample as a whole holds a higher share of hits than the screen did.

SMILES	A1 apoptosis 2	T cruzi intra	INS-1E ATP HTS
C[C@@H]1CN([C@H](C)CO)C(=O)c2cccc(NC(=O)Nc3cccc4ccccc34)c2O[C@@H]1CN(C)Cc1ccc2c(c1)OCO2	-1.3	-12.7	-16.8
Cc1noc(C)c1S(=O)(=O)Nc1ccc2c(c1)CC(=O)N([C@@H](C)CO)C[C@H](C)[C@H](CN(C)Cc1ccc(-c3ccccc3)cc1)O2	-0.7	18.5	-12.2
C[C@@H]1CN([C@@H](C)CO)C(=O)c2cccc(NC(=O)c3ccc(-c4nccs4)cc3)c2O[C@@H]1CN(C)Cc1ccc(C(=O)Nc2ccccc2N)cc1	-0.4	74.6*	?
C[C@@H]1CN([C@H](C)CO)C(=O)Cc2cc(NC(=O)Nc3ccc(C(F)(F)F)cc3)ccc2O[C@H]1CN(C)CC1CCCCC1	.	82.8*	-18.2
C[C@@H]1CCCCO[C@@H](CN(C)Cc2ccc3c(c2)OCO3)[C@@H](C)CN([C@H](C)CO)C(=O)c2cc(NC(=O)Nc3ccc(C(F)(F)F)cc3)ccc2O1	.	65.2*	-16.2
C[C@@H]1CCCCO[C@H](CN(C)S(=O)(=O)c2ccc(F)cc2)[C@@H](C)CN([C@H](C)CO)C(=O)c2cc(NC(=O)Nc3ccc(C(F)(F)F)cc3)ccc2O1	0.1	63.6*	-36.2
C[C@H]1CN([C@@H](C)CO)C(=O)c2cccc(NC(=O)Nc3ccc(C(F)(F)F)cc3)c2O[C@@H]1CN(C)C	-0.4	38.4	-11.9
C[C@@H]1CCCCO[C@H](CN(C)C(=O)Nc2ccc(C(F)(F)F)cc2)[C@H](C)CN([C@H](C)CO)C(=O)c2cc(NC(=O)C3CCCCC3)ccc2O1	-1.0	.	.
C[C@H]1CN([C@@H](C)CO)C(=O)c2cc(NS(=O)(=O)c3ccc(F)cc3)ccc2O[C@@H]1CN(C)Cc1ccc(Cl)c(Cl)c1	.	69.9*	-2.4
Cc1noc(C)c1S(=O)(=O)Nc1ccc2c(c1)CC(=O)N([C@H](C)CO)C[C@@H](C)[C@@H](CN(C)Cc1ccc(Cl)c(Cl)c1)O2	.	60.6*	-28.4
O=C(CCCCCCC(=O)Nc1ccccc1O)N/N=C/c1ccc(O)cc1O	.	8.8	8.1
O=C1CS(=O)(=O)C(c2ccccc2)N1c1ccccc1 (stereo not given)	0.0	.	.
C[C@@H]1CN([C@H](C)CO)C(=O)Cc2cc(NC(=O)Nc3ccc(F)cc3)ccc2O[C@H]1CN(C)Cc1ccc(C(=O)Nc2ccccc2N)cc1	.	32.6	0.8
C[C@H]1CCCCO[C@@H](CN(C)C(=O)Nc2ccccc2)[C@@H](C)CN([C@@H](C)CO)C(=O)c2cc(NC(=O)Nc3ccc(C(F)(F)F)cc3)ccc2O1	-0.1	.	.
C[C@@H]1CCCCO[C@H](CN(C)Cc2ccc(Cl)c(Cl)c2)[C@@H](C)CN([C@H](C)CO)C(=O)c2cc(NC(=O)Nc3ccccc3)ccc2O1	-1.3	76.4*	-9.0
C[C@@H]1CCCCO[C@@H](CN(C)Cc2ccc(Cl)c(Cl)c2)[C@H](C)CN([C@@H](C)CO)C(=O)c2cc(NC(=O)Nc3ccccc3)ccc2O1	-1.4	.	.
Cc1ccc(S(=O)(=O)N(C)C[C@@H]2Oc3ccc(NC(=O)Nc4ccc(C(F)(F)F)cc4)cc3CC(=O)N([C@@H](C)CO)C[C@@H]2C)cc1	.	?	-56.7
C[C@@H]1CN([C@H](C)CO)C(=O)Cc2cc(NC(=O)Nc3ccc4c(c3)OCO4)ccc2O[C@@H]1CN(C)Cc1ccc(-c2ccccc2)cc1	-0.4	61.6*	-28.7
COc1ccc(S(=O)(=O)N(C)C[C@@H]2Oc3c(NS(=O)(=O)c4ccccc4)cccc3C(=O)N([C@@H](C)CO)C[C@H]2C)cc1	-0.9	14.5	9.9
C[C@@H]1CN([C@@H](C)CO)C(=O)c2cccc(NC(=O)c3ccncc3)c2O[C@@H]1CN(C)Cc1ccc(C(=O)O)cc1	-0.1	-13.8	4.7
C[C@@H]1CN([C@H](C)CO)C(=O)Cc2cc(NC(=O)Nc3cccc4ccccc34)ccc2O[C@H]1CN(C)Cc1ccc(Oc2ccccc2)cc1	.	57.2*	-10.5
C[C@@H]1CN([C@H](C)CO)C(=O)c2cc(NC(=O)Nc3ccc(C(F)(F)F)cc3)ccc2O[C@H]1CN(C)Cc1ccc2c(c1)OCO2	.	36.5	-18.7
C[C@@H]1CN([C@H](C)CO)C(=O)c2cccc(NC(=O)Nc3ccc(C(F)(F)F)cc3)c2O[C@@H]1CN(C)C(=O)Nc1ccc(C(F)(F)F)cc1	-0.4	74.7*	-111.6
O=C(O)C1=C[C@H](c2ccc3c(c2)Cc2ccccc2-3)C[C@H](OCc2ccc(CO)cc2)O1	-3.8	.	.
COc1ccc(/C=N/NC(=O)c2ccc(C(=O)NO)cc2)cc1O	-1.0	.	.
CC(C)NC(=O)N(C)C[C@@H]1OCCCC[C@@H](C)Oc2ccc(NC(=O)NC3CCCCC3)cc2C(=O)N([C@H](C)CO)C[C@@H]1C	-0.9	-41.3	25.2
O=C1O[C@@H](c2ccccc2)[C@@H](c2ccccc2)N2[C@@H](c3ccccc3OCCO)[C@]3(C(=O)Nc4ccc(C#CCCO)cc43)[C@@H](C(=O)Nc3nc4ccccc4s3)[C@H]12	0.2	.	.
C[C@H]1CN([C@@H](C)CO)C(=O)CCCn2cc(nn2)CO[C@@H]1CN(C)Cc1ccc(Oc2ccccc2)cc1	0.3	32.4	.
